{"source": "paper PMC5939375", "about": "(Biochemistry, 2016)", "key": {"[1]": {"target": "T1, reduced WT FDTS (Thermotoga maritima, UniProt Q9WYT0)", "T1 sequence (Q9WYT0 1-220)": "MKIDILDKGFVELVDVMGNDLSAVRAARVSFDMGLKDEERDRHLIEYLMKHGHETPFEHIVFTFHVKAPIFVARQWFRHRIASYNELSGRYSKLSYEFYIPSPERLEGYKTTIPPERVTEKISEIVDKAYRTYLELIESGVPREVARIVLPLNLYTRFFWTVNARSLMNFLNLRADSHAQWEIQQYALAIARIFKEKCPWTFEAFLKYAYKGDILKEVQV", "details": "cited from earlier work"}, "[2]": {"target": "T2, WT FDTS (Thermotoga maritima, UniProt Q9WYT0)", "experiment": "Spectrophotometric titration of oxidized WT FDTS with ligand", "format": "binding"}, "[3]": {"target": "T1, reduced WT FDTS", "experiment": "Reactivity of dUMP analogs with reduced FDTS in the presence of CH2THF", "format": "biochemical", "details": "anaerobic, 0.1 M Tris-HCl pH 8 at 25 °C; 200 μM CH2THF; 10 mM dU or 200 μM dUMS; over four hours", "summary_of_the_method": "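Recombinant T. maritima WT enzyme, purified, converted to apo-protein with concentrated NaCl, and reconstituted with exogenous FAD after desalting. Run in anaerobic cuvettes in 0.1 M Tris-HCl, pH 8, 25 °C. To reduced enzyme, CH2THF (200 μM final) was added first, then test compound (final concentration as listed). Flavin spectra were followed by scanning spectrophotometry. The mixture was afterwards analysed by HPLC for 2′-deoxythymidine-5′-monosulfate.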"}, "[4]": {"target": "T3, R174A FDTS (Thermotoga maritima, UniProt Q9WYT0, R174A)", "T3 sequence (Q9WYT0 whole entry R174A)": "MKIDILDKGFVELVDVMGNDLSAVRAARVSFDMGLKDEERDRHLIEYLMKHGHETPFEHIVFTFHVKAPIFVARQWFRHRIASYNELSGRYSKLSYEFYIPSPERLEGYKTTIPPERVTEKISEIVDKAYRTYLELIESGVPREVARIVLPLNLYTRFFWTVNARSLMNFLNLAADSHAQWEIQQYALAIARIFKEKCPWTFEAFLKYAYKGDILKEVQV", "experiment": "Spectrophotometric titration of R174A FDTS with ligand", "format": "binding"}, "[5]": {"target": "T3, R174A FDTS", "details": "R174A variant; oxidative half-reaction with dUMP and CH2THF; cited from earlier work"}, "[6]": {"target": "T4, R90A FDTS (Thermotoga maritima, UniProt Q9WYT0, R90A)", "T4 sequence (Q9WYT0 whole entry R90A)": "as the sequence (Q9WYT0 whole entry R174A) above, with R90A, A174R counted along it", "details": "R90A variant; oxidative half-reaction with dUMP and CH2THF; cited from earlier work"}, "[7]": {"target": "T4, R90A FDTS", "experiment": "Spectrophotometric titration of R90A FDTS with ligand", "format": "binding"}, "[8]": {"details": "cited from earlier work"}, "[9]": {"target": "T2, WT FDTS"}}, "note": "“Also recorded” adds a separate entry of the source.", "data": [{"smiles": "O=c1[nH]c(=O)n([C@H]2C[C@H](O)[C@@H](COP(=O)(O)O)O2)cc1F", "note": "[5F-dUMP, 5-fluoro-2′-deoxyuridine-5′-monophosphate]", "values": [{"measurement": "oxidation of reduced FDTS in the presence of CH2THF", "setting": "[1]", "result": "cannot oxidize reduced FDTS"}]}, {"smiles": "O=c1ccn([C@H]2C[C@H](O)[C@@H](CO)O2)c(=O)[nH]1", "note": "[dU, 2′-Deoxyuridine]", "values": [{"measurement": "loss of binding energy", "setting": "[2]; dU binding to WT FDTS vs dUMP", "result": "~ 5.2 kcal/mol"}, {"measurement": "oxidation of reduced FDTS flavin in the presence of CH2THF", "setting": "[3]", "result": "failed to oxidize reduced WT FDTS; also recorded: neither dU nor dUMS cause oxidation of the reduced flavin; also recorded: No oxidation of the flavin occurred"}]}, {"smiles": "O=c1ccn([C@H]2C[C@H](O)[C@@H](COP(=O)(O)O)O2)c(=O)[nH]1", "note": "[dUMP, 2′-deoxyuridine-5′-monophosphate]", "values": [{"measurement": "Kd", "setting": "[2]; Kd, WT FDTS, 0.1 M Tris-HCl, pH 8 at 25 °C, estimate from fitting to Eq. 1", "result": "~0.03", "unit": "µM"}, {"measurement": "Kd", "setting": "[4]", "result": "109 ± 6", "unit": "µM"}, {"measurement": "loss of binding energy", "setting": "[4]; dUMP binding to R174A FDTS vs WT", "result": "~ 5.4 kcal/mol"}, {"measurement": "rate constant for flavin oxidation, fold smaller than wild-type FDTS", "setting": "[5]", "result": 3000, "unit": "fold"}, {"measurement": "rate constant for flavin oxidation, fold smaller than wild-type FDTS", "setting": "[6]", "result": 8, "unit": "fold"}, {"measurement": "Kd", "setting": "[7]", "result": "14 ± 2", "unit": "µM"}, {"measurement": "loss of binding energy", "setting": "[7]; dUMP binding to R90A FDTS vs WT", "result": "~ 4.0 kcal/mol"}, {"measurement": "pKa for N3 of dUMP", "setting": "[8]; aqueous solution", "result": 9.3}, {"measurement": "pKa of anionic phosphate oxygen of dUMP", "setting": "[8]; phosphate oxygen, reference not given", "result": "about 7"}, {"measurement": "pKa of N3 of dUMP bound to FDTS", "setting": "[9]; bound to WT FDTS, by the interaction of R174", "result": "below 8"}, {"measurement": "stabilization of the N3 anion of bound dUMP by R174", "setting": "[9]; fully ionized at pH 8", "result": "at least 2.8 kcal mol^−1"}]}, {"smiles": "O=c1ccn([C@H]2C[C@H](O)[C@@H](COS(=O)(=O)O)O2)c(=O)[nH]1", "note": "[dUMS, 2′-deoxyuridine-5′-monosulfate]", "values": [{"measurement": "oxidation of reduced FDTS flavin in the presence of CH2THF", "setting": "[3]", "result": "unable to oxidize reduced FDTS; also recorded: failed to oxidize reduced FDTS; also recorded: neither dU nor dUMS cause oxidation of the reduced flavin; also recorded: No oxidation of the flavin occurred"}]}]}
